These results are taken from ChEMBL document CHEMBL1140888, “Synthesis, trypanocidal activity and docking studies of novel quinoxaline-N-acylhydrazones, designed as cruzain inhibitors candidates” (Bioorg Med Chem, 2009).

For data set [1], the system named is Trypanosoma cruzi. In words: Antitrypanosomal activity against Trypanosoma cruzi Tulahuen 2 at 25 uM relative to nifurtimox. It counts as functional. The conditions noted are these: read-out: GI. In outline: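 Epimastigotes of Tulahuen 2 strain exposed to 25 µM compound, up to 1% DMSO. A600 read right after inoculation (day 0) and at day 5. %inhibition = {1 − [(Ap − A0p)/(Ac − A0c)]} × 100 against drug-free control. Means of three independent experiments; nifurtimox as reference drug.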

Data set [2] concerns Trypanosoma cruzi. Kind of data set: Antitrypanosomal activity against Trypanosoma cruzi Tulahuen 2. It counts as functional, organism-based. In outline:
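Epimastigotes of T. cruzi Tulahuen 2 grown with compound, up to 1% DMSO tolerated. Growth followed as absorbance at 600 nm at day 0 and day 5. Percent inhibition taken relative to drug-free control. IC50 determined only for compounds giving >80% inhibition at 25 µM. Means of three independent experiments; nifurtimox reference.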

The subject of data set [3] is J774. In words: Cytotoxicity against mouse J774 cells at 400 uM after 48 hrs by MTT assay. The conditions noted are these: j774, 48 h. It counts as cell-based. Summed up: (§1)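 J-774 macrophages seeded at 100.000 cells/well in RPMI 1640 with 20% heat-inactivated FCS, attached 48 h at 37 °C, 5% CO2. Exposed to 100, 200 or 400 µM for 48 h, washed with PBS, then MTT 0.4 mg/mL for 3 h at 37 °C. Formazan dissolved in DMSO, OD595 read. %cytotoxicity corrected for compound-in-medium blanks; triplicate wells, six growth controls.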
In general terms: Tetrazolium dyes change colour on reduction, which living cells bring about.

For data set [4], the system named is J774. Kind of data set: Cytotoxicity against mouse J774 cells after 48 hrs by MTT assay. It counts as cell-based. Conditions: J774, 48 h. In outline:
as §1

Data set [5] in a line: Selectivity index, ratio of IC50 for mouse J774 cells to IC50 for Trypanosoma cruzi Tulahuen 2. It counts as toxicity, cell-based. Conditions: J774 cells (versus Trypanosoma cruzi Tulahuen 2), read-out: Ratio IC50.

For the compound `O=C(N/N=C/c1ccccc1)c1nc2ccccc2nc1-c1ccccc1`, the inhibition of growth at 25 µM with Trypanosoma cruzi [1] turned out to be 3%.

Regarding `O=C(N/N=C/c1ccc(F)cc1)c1nc2ccccc2nc1-c1ccccc1`, the inhibition of growth at 25 µM in the data set on Trypanosoma cruzi [1] was determined as 22%. The same measure, in the same setting: to `O=C(N/N=C/c1ccc(Br)cc1)c1nc2ccccc2nc1-c1ccccc1` belongs 40%; to `O=C(N/N=C/c1ccncc1)c1nc2ccccc2nc1-c1ccccc1`, 0%. Turning to `CN(C)c1ccc(/C=N/NC(=O)c2nc3ccccc3nc2-c2ccccc2)cc1`, in the data set with Trypanosoma cruzi [1], the inhibition of growth at 25 µM was 29%. With `O=C(N/N=C/c1ccc([N+](=O)[O-])cc1)c1nc2ccccc2nc1-c1ccccc1`, the inhibition of growth at 25 µM in the data set on Trypanosoma cruzi [1] was determined as 19%. For orientation: IC50 means the point on the concentration scale where inhibition reaches its midpoint. Read a high IC50 as a need for much substance. For `O=C(N/N=C/c1ccccc1O)c1nc2ccccc2nc1-c1ccccc1`, the inhibition of growth at 25 µM with Trypanosoma cruzi [1] worked out at 96%. Further, the IC50 in the data set on Trypanosoma cruzi [2] was 15.9 µM; with J774 [4], over 400 µM. For the same compound, the Activity in the data set with J774 [3] was 14%. Also, the selectivity ratio in data set [5] is over 25.2. With `O=C(N/N=C/c1ccc(O)cc1)c1nc2ccccc2nc1-c1ccccc1`, the inhibition of growth at 25 µM in the data set with Trypanosoma cruzi [1] was 27%. The same measure, in the same setting: to `O=C(N/N=C/c1ccccn1)c1nc2ccccc2nc1-c1ccccc1` belongs 0%. In the case of `Cc1nc2ccccc2nc1C(=O)N/N=C/c1ccccc1O`, the inhibition of growth at 25 µM in the data set on Trypanosoma cruzi [1] was 81%. The IC50 was 20 µM with Trypanosoma cruzi [2] and over 400 µM in the data set with J774 [4]. Moreover, the Activity in the data set with J774 [3] is listed as 12%. Further, in data set [5], the selectivity ratio is over 20.

Regarding `O=C(N/N=C/c1ccc(Cl)cc1)c1nc2ccccc2nc1-c1ccccc1`, the inhibition of growth at 25 µM with Trypanosoma cruzi [1] stood at 53%. The same measure, in the same setting: to `CC(C)c1ccc(/C=N/NC(=O)c2nc3ccccc3nc2-c2ccccc2)cc1` belongs 36%. Same read-out and setting: to `O=C(N/N=C/c1ccccc1Cl)c1nc2ccccc2nc1-c1ccccc1` belongs 35%; to `O=C(N/N=C/c1cccc(Cl)c1)c1nc2ccccc2nc1-c1ccccc1`, 47%.

As to `O=C(N/N=C/c1ccco1)c1nc2ccccc2nc1-c1ccccc1`, the inhibition of growth at 25 µM in the data set on Trypanosoma cruzi [1] amounted to 0%.

In the case of `CC(=O)N1CCN(c2ccc(OCC3COC(Cn4ccnc4)(c4ccc(Cl)cc4Cl)O3)cc2)CC1` (centres undefined) [KETOCONAZOLE], the Activity in the data set on J774 [3] came to 100%. In the data set with J774 [4], this compound gave an IC50 of under 50 µM. In data set [5], the selectivity ratio is under 5.

`CN(C/C=C/C#CC(C)(C)C)Cc1cccc2ccccc12` [TERBINAFINE] came in with an Activity in the data set with J774 [3] of 100%. In the data set on J774 [4], half-maximal inhibition (IC50) was put at 88 µM. Also, in data set [5], the selectivity ratio was 5.1.
